Reference: ChEMBL document CHEMBL4020804, “Minor phenolics from Angelica keiskei and their proliferative effects on Hep3B cells” (Bioorg Med Chem Lett, 2017)

How the values were obtained:
[1] = system: Hep 3B2; experiment: Proliferative activity against human Hep3B cells assessed as cell viability at 0.1 uM after 4 days by cell counting method relative to control; type: functional; details: 96 h, read-out: Activity
Procedure, shortened: (§1)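 Hep3B kept in DMEM/10% FBS, 37°C, 5% CO2, then seeded at 1×10^5 cells/ml in medium containing compound (0.1–100 μM; DMSO-only control) in monolayer. Cells were checked daily by microscope for attachment and morphology, and counted after 4 days, in triplicate, in three independent experiments. Counts are given as % of the 0 μM group.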

[2] = system: Hep 3B2; experiment: Proliferative activity against human Hep3B cells assessed as cell viability at 1 uM after 4 days by cell counting method relative to control; type: functional; details: 96 h, read-out: Activity; procedure, shortened: as §1
[3] = system: Hep 3B2; experiment: Proliferative activity against human Hep3B cells assessed as cell viability at 10 uM after 4 days by cell counting method relative to control; type: functional; details: 96 h, read-out: Activity; procedure, shortened: as §1
[4] = system: Hep 3B2; experiment: Proliferative activity against human Hep3B cells assessed as cell viability at 100 uM after 4 days by cell counting method relative to control; type: functional; details: 96 h, read-out: Activity; procedure, shortened: as §1
[5] = system: Hep 3B2; experiment: Proliferative activity against human Hep3B cells assessed as cell viability after 4 days by cell counting method; type: functional, cell-based; procedure, shortened: as §1
[6] = system: Hep 3B2; experiment: Cytoprotective activity against GOX-induced oxidative stress in human Hep3B cells assessed as cell survival at 0.1 uM treated for 5 hrs with 15 mU/ml GOX challenge by MTT assay (reference value: 41.51 +/- 1.39%); type: functional; details: read-out: Survival
[7] = system: Hep 3B2; experiment: Cytoprotective activity against GOX-induced oxidative stress in human Hep3B cells assessed as cell survival at 100 uM treated for 5 hrs with 15 mU/ml GOX challenge by MTT assay (reference value: 41.51 +/- 1.39%); type: functional; details: read-out: Survival
[8] = system: Hep 3B2; experiment: Cytoprotective activity against GOX-induced oxidative stress in human Hep3B cells assessed as cell survival at 1 uM treated for 5 hrs with 15 mU/ml GOX challenge by MTT assay (reference value: 41.51 +/- 1.39%); type: functional; details: read-out: Survival
[9] = system: Hep 3B2; experiment: Cytoprotective activity against GOX-induced oxidative stress in human Hep3B cells assessed as cell survival at 10 uM treated for 5 hrs with 15 mU/ml GOX challenge by MTT assay (reference value: 41.51 +/- 1.39%); type: functional; details: read-out: Survival
[10] = system: NIH3T3; experiment: Cytoprotective activity against GOX-induced oxidative stress in mouse NIH/3T3 cells assessed as cell survival at 0.1 uM treated for 5 hrs with 15 mU/ml GOX challenge by MTT assay (reference value: 42.71 +/- 2.10%); type: functional; details: NIH3T3, 5 h, read-out: Survival
[11] = system: Hep 3B2; experiment: Cytoprotective activity against GOX-induced oxidative stress in human Hep3B cells assessed as increase in cell survival treated for 5 hrs with 15 mU/ml GOX challenge by MTT assay; type: functional, cell-based
Procedure, shortened: (§2)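 Cells plated at 7×10^4 per well; next day exposed for 5 h to compound (0.1–100 μM) with 15 mU/ml glucose oxidase in growth medium. Viability expressed relative to GOX-free cells; α-tocopherol positive control.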

[12] = system: NIH3T3; experiment: Cytoprotective activity against GOX-induced oxidative stress in mouse NIH/3T3 cells assessed as cell survival at 1 uM treated for 5 hrs with 15 mU/ml GOX challenge by MTT assay (reference value: 42.71 +/- 2.10%); type: functional; details: NIH3T3, 5 h, read-out: Survival
[13] = system: NIH3T3; experiment: Cytoprotective activity against GOX-induced oxidative stress in mouse NIH/3T3 cells assessed as cell survival at 10 uM treated for 5 hrs with 15 mU/ml GOX challenge by MTT assay (reference value: 42.71 +/- 2.10%); type: functional; details: NIH3T3, 5 h, read-out: Survival
[14] = system: NIH3T3; experiment: Cytoprotective activity against GOX-induced oxidative stress in mouse NIH/3T3 cells assessed as cell survival at 100 uM treated for 5 hrs with 15 mU/ml GOX challenge by MTT assay (reference value: 42.71 +/- 2.10%); type: functional; details: NIH3T3, 5 h, read-out: Survival
[15] = system: NIH3T3; experiment: Cytoprotective activity against GOX-induced oxidative stress in mouse NIH/3T3 cells assessed as increase in cell survival treated for 5 hrs with 15 mU/ml GOX challenge by MTT assay; type: functional, cell-based; procedure, shortened: as §2
[16] = system: Hep 3B2; experiment: Cytoprotective activity against GOX-induced cytotoxicity in human Hep3B cells assessed as LDH release at 0.1 uM treated for 5 hrs with 15 mU/ml GOX challenge by spectrophotometric method (reference value: 60.94 +/- 1.18%); type: functional
[17] = system: Hep 3B2; experiment: Cytoprotective activity against GOX-induced cytotoxicity in human Hep3B cells assessed as LDH release at 1 uM treated for 5 hrs with 15 mU/ml GOX challenge by spectrophotometric method (reference value: 60.94 +/- 1.18%); type: functional
[18] = system: Hep 3B2; experiment: Cytoprotective activity against GOX-induced cytotoxicity in human Hep3B cells assessed as LDH release at 10 uM treated for 5 hrs with 15 mU/ml GOX challenge by spectrophotometric method (reference value: 60.94 +/- 1.18%); type: functional
[19] = system: Hep 3B2; experiment: Cytoprotective activity against GOX-induced cytotoxicity in human Hep3B cells assessed as LDH release at 100 uM treated for 5 hrs with 15 mU/ml GOX challenge by spectrophotometric method (reference value: 60.94 +/- 1.18%); type: functional
[20] = system: Hep 3B2; experiment: Cytoprotective activity against GOX-induced cytotoxicity in human Hep3B cells assessed as decrease in LDH release treated for 5 hrs with 15 mU/ml GOX challenge by spectrophotometric method; type: functional, cell-based
[21] = system: NIH3T3; experiment: Cytoprotective activity against GOX-induced cytotoxicity in mouse NIH/3T3 cells assessed as LDH release at 0.1 uM treated for 5 hrs with 15 mU/ml GOX challenge by spectrophotometric method (reference value: 63.34 +/- 1.85%); type: functional
[22] = system: NIH3T3; experiment: Cytoprotective activity against GOX-induced cytotoxicity in mouse NIH/3T3 cells assessed as LDH release at 1 uM treated for 5 hrs with 15 mU/ml GOX challenge by spectrophotometric method (reference value: 63.34 +/- 1.85%); type: functional
[23] = system: NIH3T3; experiment: Cytoprotective activity against GOX-induced cytotoxicity in mouse NIH/3T3 cells assessed as LDH release at 10 uM treated for 5 hrs with 15 mU/ml GOX challenge by spectrophotometric method (reference value: 63.34 +/- 1.85%); type: functional
[24] = system: NIH3T3; experiment: Cytoprotective activity against GOX-induced cytotoxicity in mouse NIH/3T3 cells assessed as LDH release at 100 uM treated for 5 hrs with 15 mU/ml GOX challenge by spectrophotometric method (reference value: 63.34 +/- 1.85%); type: functional
[25] = system: NIH3T3; experiment: Cytoprotective activity against GOX-induced cytotoxicity in mouse NIH/3T3 cells assessed as decrease in LDH release treated for 5 hrs with 15 mU/ml GOX challenge by spectrophotometric method; type: functional, cell-based
[26] = system: Hep 3B2; experiment: Cytotoxicity against human Hep3B cells assessed as effect on cell attachment at 0.1 to 100 uM measured every day during 4 days incubation period by microscopic method; type: cell-based; details: hep 3b2, 96 h; procedure, shortened: as §1
[27] = system: Hep 3B2; experiment: Cytotoxicity against human Hep3B cells assessed as effect on cell morphology at 0.1 to 100 uM measured every day during 4 days incubation period by microscopic method; type: cell-based; details: hep 3b2, 96 h; procedure, shortened: as §1

| SMILES | viability at 0.1 µM [1] [%] | viability at 1 µM [2] [%] | viability at 10 µM [3] [%] | viability at 100 µM [4] [%] | Activity [5] | viability at 0.1 µM [6] [%] | viability at 100 µM [7] [%] | viability at 1 µM [8] [%] | viability at 10 µM [9] [%] | viability at 0.1 µM [10] [%] | Activity [11] | viability at 1 µM [12] [%] | viability at 10 µM [13] [%] | viability at 100 µM [14] [%] | Activity [15] | Activity [16] [%] | Activity [17] [%] | Activity [18] [%] | Activity [19] [%] | Activity [20] | also measured |
| --- | --- | --- | --- | --- | --- | --- | --- | --- | --- | --- | --- | --- | --- | --- | --- | --- | --- | --- | --- | --- | --- |
| C=C(C)[C@H]1CC[C@](C)([C@@H](O)Cc2c(O)ccc(C(=O)/C=C/c3ccc(O)cc3)c2O)O1 (racemic) | 100 | 101 | 102 | 116 | Dose-dependent effect | 45.2 | 76.8 | 60.5 | 65.4 | 44.9 | Dose-dependent effect | 61.4 | 66.4 | 81.8 | Dose-dependent effect | 26.09 | 20.91 | 14.03 | 6.99 | Dose-dependent effect | Activity [21]: 28.31%; Activity [22]: 20.91%; Activity [23]: 15.76%; Activity [24]: 6.22%; Activity [25]: Dose-dependent effect; Activity [26]: Non-Toxic; Activity [27]: Non-Toxic |
| C/C=C(/C)C(=O)O[C@@H]1c2c(ccc3ccc(=O)oc23)OC(C)(C)[C@@H]1O[C@@H]1O[C@H](CO)[C@@H](O)[C@H](O)[C@H]1O | 101 | 102 | 113 | 114 | Dose-dependent effect | 59.2 | 91.2 | 65.3 | 76.9 | 58.6 | Dose-dependent effect | 64.5 | 75.8 | 93.8 | Dose-dependent effect | 28.01 | 19.57 | 10.28 | 6.16 | Dose-dependent effect | Activity [21]: 29.9%; Activity [22]: 21.12%; Activity [23]: 9.25%; Activity [24]: 5.75%; Activity [25]: Dose-dependent effect; Activity [26]: Non-Toxic; Activity [27]: Non-Toxic |
| CC(C)=CCCC(C)(O)C1Cc2c(O)ccc(C(=O)/C=C/c3ccc(O)cc3)c2O1 (stereo unspecified) | 100 | 102 | 104 | 113 | Dose-dependent effect | 42.9 | 76 | 49 | 62.1 | 43.5 | Dose-dependent effect | 44.4 | 57.5 | 77.8 | Dose-dependent effect | 25.13 | 19.53 | 19.08 | 8.14 | Dose-dependent effect | Activity [21]: 27.7%; Activity [22]: 21.87%; Activity [23]: 15%; Activity [24]: 12.35%; Activity [25]: Dose-dependent effect; Activity [26]: Non-Toxic; Activity [27]: Non-Toxic |
